In brackets after ≈: the same amount, converted by molar mass.

Series [1] deals with S. aureus VRS1. Description: MIC, in vitro antibacterial activity. The settings on record: Staphylococcus aureus, MRSA. It is filed as cell-based.
Series [2] deals with S. aureus NRS119. Description: MIC, in vitro antibacterial activity. The format is cell-based. The settings on record: Staphylococcus aureus, MRSA|NRS119.
Series [3] deals with S. aureus NRS128. Description: MIC, in vitro antibacterial activity. Particulars: Staphylococcus aureus, MSSA|NRS128. It is filed as cell-based.
The subject of series [4] is S. aureus NRS100. Description: MIC, in vitro antibacterial activity. The format is cell-based. The settings on record: Staphylococcus aureus, MRSA|NRS100.
In series [5] the test system is S. aureus NRS123. Briefly: MIC, in vitro antibacterial activity. Particulars: Staphylococcus aureus, MRSA|NRS123. The format is cell-based.
The subject of series [6] is S. aureus ATCC 29213. Description: MIC, in vitro antibacterial activity. It is filed as cell-based, Staphylococcus aureus.
Series [7] concerns S. aureus VRS2. Briefly: MIC, in vitro antibacterial activity. The format is cell-based. Particulars: Staphylococcus aureus, MRSA.
For series [8], the system named is S. aureus NRS70. Briefly: MIC, in vitro antibacterial activity. The format is cell-based. Particulars: Staphylococcus aureus, MRSA|NRS70.
The test system of series [9] is S. aureus NRS120. Briefly: MIC, in vitro antibacterial activity. It is filed as cell-based. Particulars: Staphylococcus aureus, MRSA|NRS120.
The subject of series [10] is S. epidermidis ATCC 35547. Briefly: MIC, in vitro antibacterial activity. It is filed as cell-based. The settings on record: Staphylococcus epidermidis, ATCC35547.
In series [11] the test system is S. aureus ATCC 29213 RNA synthesis. Briefly: Macromolecular synthesis assay, RNA. It is filed as cell-based, Staphylococcus aureus. Particulars: 0.5 MIC. The gist of the method:
(§1)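 Logarithmic-phase S. aureus ATCC 29213 was exposed to test compound at 1/2 MIC, and incorporation of radiolabeled precursors was monitored: [methyl-3H]-thymidine (DNA), [5,6-3H]-uridine (RNA) and L-[4,5-3H]-leucine (protein). Controls were ciprofloxacin 0.5 μg/mL (DNA), rifampicin 8 ng/mL (RNA) and tetracycline 31 ng/mL (protein). Maximum inhibition was taken at 80 min for DNA and at 120 min for RNA and protein.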

Series [12] can be described thus: Hemolysis of red blood cells. The format is cell-based.
Series [13] can be described thus: Metabolic stability in human S9. Particulars: liver S9. It is filed as in vitro ADME.
A short description of series [14]: Pharmacokinetics after single iv or po dose. It is filed as in vivo, mice.
For series [15], the system named is PBP2a (pbp2a antisense, MRSA COL). Briefly: Antisense sensitization, pbp2a antisense in MRSA COL. The settings on record: xylose induction. The format is cell-based, S. aureus.
Series [16] can be described thus: Metabolic stability in rat S9. It is filed as in vitro ADME. The settings on record: liver S9.
For series [17], the system named is S. aureus ATCC 29213 protein synthesis. Description: Macromolecular synthesis assay, protein. The format is cell-based, Staphylococcus aureus. The settings on record: 0.5 MIC. The gist of the method:
as §1

Series [18] has as its system PBP1 (pbpA antisense, MRSA COL). Description: Antisense sensitization, pbpA antisense in MRSA COL. Particulars: xylose induction. It is filed as cell-based, S. aureus.
A short description of series [19]: Alkylating agent test.
For series [20], the system named is HepG2 cells. Briefly: XTT cell proliferation assay. The format is cell-based. Particulars: Homo sapiens, HepG2, read-out: IC50, XTT cell proliferation assay.
The nature of series [21]: Glutathione adduct formation. The format is in vitro ADME.
The nature of series [22]: Water solubility. The format is physicochemical. In outline:
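Test compound tested as its sodium salt, dissolved in water.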

The target in series [23] is PBP2a (Staphylococcus aureus, UniProt P07944). Briefly: Bocillin FL competition assay, purified recombinant PBP2a. It is filed as binding, S. aureus. The gist of the method:
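Recombinant purified PBP2a (1 μM) was labeled with fluorescent Bocillin FL (20 μM) in the presence of increasing amounts of test compound (μg/mL). Competition was read as loss of fluorescence labeling of the active site, and an apparent IC50 was derived.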

The subject of series [24] is S. aureus ATCC 29213 DNA synthesis. Description: Macromolecular synthesis assay, DNA. The format is cell-based, Staphylococcus aureus. Particulars: 0.5 MIC. In outline: as §1
The test system of series [25] is T7 transcription. Description: In vitro transcription assay, T7 transcription kit. It is filed as biochemical.
Series [26] in a line: Stability in mouse plasma. The format is in vitro ADME.
Series [27] has as its target PBP2a allosteric site (Staphylococcus aureus, UniProt P07944). Briefly: Intrinsic fluorescence quenching of oxacillin-acylated PBP2a. It is filed as binding, S. aureus. The gist of the method: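 PBP2a intrinsic fluorescence was excited at 280 nm and emission spectra were scanned while test compound was titrated to the final concentrations shown. Kd came from nonlinear regression of the change in maximum fluorescence intensity, averaged over three experiments.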

In series [28] the test system is E. coli S30 extract translation. It is filed as biochemical. The settings on record: β-galactosidase assay system.
The subject of series [29] is S. aureus ATCC 29213 cell-wall biosynthesis. Briefly: Macromolecular synthesis assay, cell wall. The settings on record: 2 at 0.5 MIC. The format is cell-based, Staphylococcus aureus. The gist of the method:
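Logarithmic-phase S. aureus ATCC 29213 was treated with test compound at 1/2 MIC. Peptidoglycan synthesis was followed as D-[2,3-3H]-alanine incorporation into cell wall, with fosfomycin (16 μg/mL) as control. Maximum inhibition was taken at 120 min.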

In series [30] the test system is E. faecium. Description: MIC, ESKAPE panel. The format is cell-based, Enterococcus faecium.
Series [31] relates to Gram-negative bacteria of our panel. Description: Antibacterial activity, E. coli and ESKAPE panel. The format is cell-based. The settings on record: Gram-negative bacteria of the E. coli/ESKAPE panel.
Where [32] appears, read: Staphylococcus aureus, ATCC29213|MSSA.
[33] abbreviates: experiment with meropenem control.

PBP2a, sequence (P07944 whole entry): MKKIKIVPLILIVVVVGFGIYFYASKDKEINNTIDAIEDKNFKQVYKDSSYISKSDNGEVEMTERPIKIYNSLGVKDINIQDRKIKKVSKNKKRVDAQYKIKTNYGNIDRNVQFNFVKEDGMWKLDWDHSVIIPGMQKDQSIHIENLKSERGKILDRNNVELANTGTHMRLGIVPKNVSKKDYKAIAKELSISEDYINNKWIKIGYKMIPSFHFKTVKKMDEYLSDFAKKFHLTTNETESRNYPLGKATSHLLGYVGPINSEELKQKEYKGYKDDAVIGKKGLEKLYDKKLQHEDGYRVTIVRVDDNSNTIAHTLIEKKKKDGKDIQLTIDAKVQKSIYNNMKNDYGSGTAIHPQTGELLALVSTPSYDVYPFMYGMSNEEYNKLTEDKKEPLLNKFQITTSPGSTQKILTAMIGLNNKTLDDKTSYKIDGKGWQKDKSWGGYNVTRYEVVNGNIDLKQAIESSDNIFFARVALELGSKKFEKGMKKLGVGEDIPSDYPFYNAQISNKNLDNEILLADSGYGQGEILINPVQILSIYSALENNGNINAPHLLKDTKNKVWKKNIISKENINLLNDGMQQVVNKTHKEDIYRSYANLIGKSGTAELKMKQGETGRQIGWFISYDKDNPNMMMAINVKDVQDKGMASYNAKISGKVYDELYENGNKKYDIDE
PBP2a allosteric site, sequence (P07944 whole entry): as above

Consider `CN[C@H](CC(C)C)C(=O)N[C@H]1C(=O)N[C@@H](CC(N)=O)C(=O)N[C@H]2C(=O)N[C@H]3C(=O)N[C@H](C(=O)N[C@H](C(=O)O)c4cc(O)cc(O)c4-c4cc3ccc4O)[C@H](O)c3ccc(c(Cl)c3)Oc3cc2cc(c3O[C@@H]2O[C@H](CO)[C@@H](O)[C@H](O)[C@H]2O[C@H]2C[C@](C)(N)[C@H](O)[C@H](C)O2)Oc2ccc(cc2Cl)[C@H]1O` [vancomycin], for which the MIC in [1] stood at 512 µg/mL (≈ 353 µM); in [2], 2 µg/mL (≈ 1.38 µM); in series [3] it was 1 µg/mL (≈ 0.69 µM); in [4], 2 µg/mL (≈ 1.38 µM); in series [5], 1 µg/mL (≈ 0.69 µM); in [6] (setting [32]), 1 µg/mL (≈ 0.69 µM). The minimal inhibitory concentration (MIC) in [7] is 64 µg/mL (≈ 44.2 µM); in series [8], 1 µg/mL (≈ 0.69 µM); in [9], 2 µg/mL (≈ 1.38 µM); in [10], 16 µg/mL (≈ 11 µM).

For `N#Cc1ccc(/C=C/c2nc3ccccc3c(=O)n2-c2cccc(C(=O)O)c2)cc1` [compound 2, (E)-3-(3-carboxyphenyl)-2-(4-cyanostyryl)quinazolin-4(3H)-one], the MIC in [1] amounted to 16 µg/mL (≈ 40.7 µM); in [2], 8 µg/mL (≈ 20.3 µM); in series [3] it was 4 µg/mL (≈ 10.2 µM); in series [4] it was 16 µg/mL (≈ 40.7 µM); in series [5], 2 µg/mL (≈ 5.08 µM); in series [6] (setting [32]), 2 µg/mL (≈ 5.08 µM). For the same compound, the MIC in series [7] is 2 µg/mL (≈ 5.08 µM); in [8], 2 µg/mL (≈ 5.08 µM); in series [9] it was 8 µg/mL (≈ 20.3 µM); in [10], 1 µg/mL (≈ 2.54 µM). Further, in [11], the “effect on transcription (RNA synthesis, [5,6-3H]-uridine incorporation)” value is “did not significantly affect”. In [12], this compound showed a hemolysis at 50 μg/mL of less than 1%. Besides, the share remaining at 1 h in series [13] and in series [16] was 100% in each case. In series [14] (mice, single 10 mg/kg oral (po) dose), this compound had a maximum concentration of 1.29 µg/mL. In [14] (mouse, in vivo, iv, 10 mg/kg), the “time plasma levels sustained above MIC” value turned out to be 2 h. This compound showed a clearance in [14] (mouse, plasma, iv, 10 mg/kg) of 6.87 mL/min/kg. Moreover, the half-life in series [14] (mouse, plasma, iv, 10 mg/kg) is more than 20 h; in series [14] (mouse, plasma, po, 10 mg/kg), more than 20 h. The “sensitization on attenuation of PBP2a expression” value in series [15] is listed as “sensitized the strain”. The “effect on translation (protein synthesis, L-[4,5-3H]-leucine incorporation)” value in series [17] is “did not significantly affect”. Moreover, the “sensitization on attenuation of PBP1 expression” value in [18] is “sensitized the strain”. The alkylating agent result in [19] is on record as “not an alkylating agent”. The IC50 in [20] is 63 ± 1 µg/mL (≈ 160 µM); in series [23], 356 µM. In [21], the glutathione adduct formation result is “did not form glutathione adducts”. The concentration in solution in series [22] (solubility) was 8000 µg/mL (≈ 20300 µM). The “effect on replication (DNA synthesis, [methyl-3H]-thymidine incorporation)” value in [24] is on record as “did not significantly affect”. Besides, in series [25], the “inhibition of in vitro transcription” value is on record as “did not show inhibition”. Moreover, the “half-life in mouse plasma” value in series [26] was found to be 141 h. For the same compound, the Kd in series [27] was 17.5 µM. The “inhibition of in vitro translation” value in series [28] was “did not show inhibition”. For the same compound, the “inhibition of cell-wall biosynthesis (D-[2,3-3H]-alanine incorporation)” value in series [29] (experiment with fosfomycin control, fosfomycin 16 μg/mL, 120 min) is 51 ± 12%; in [29] (setting [33]) it was 61 ± 4%.

Take `CC(=O)NC[C@H]1CN(c2ccc(N3CCOCC3)c(F)c2)C(=O)O1` [linezolid]: the MIC was 2 µg/mL (≈ 5.93 µM) in series [1]; 32 µg/mL (≈ 94.9 µM) in series [2]; 1 µg/mL (≈ 2.96 µM) in series [3]; 2 µg/mL (≈ 5.93 µM) in series [4]; 2 µg/mL (≈ 5.93 µM) in series [5]; 4 µg/mL (≈ 11.9 µM) in series [6] (setting [32]). For the same compound, the MIC in series [7] stood at 2 µg/mL (≈ 5.93 µM); in series [8] it was 1 µg/mL (≈ 2.96 µM); in series [9], 32 µg/mL (≈ 94.9 µM); in [10], 1 µg/mL (≈ 2.96 µM).

`C[C@@H](O)[C@H]1C(=O)N2C(C(=O)O)=C(SCCN=CN)C[C@H]12` [imipenem]: the “sensitization on attenuation of PBP2a expression” value in series [15] is “sensitized the strain”. Further, in series [18], the “sensitization on attenuation of PBP1 expression” value is recorded as “sensitized the strain”.

In the case of `C[C@@H](O)[C@H]1C(=O)N2C(C(=O)O)=C(S[C@@H]3CN[C@H](C(=O)N(C)C)C3)[C@H](C)[C@H]12` [meropenem, reference compound], the “inhibition of cell-wall biosynthesis (D-[2,3-3H]-alanine incorporation)” value in series [29] (setting [33]) amounted to 64 ± 2%.

On to `CCO/N=C(\C(=O)N[C@@H]1C(=O)N2C(C(=O)[O-])=C(Sc3nc(-c4cc[n+](C)cc4)cs3)CS[C@H]12)c1nsc(N)n1` [ceftaroline], for which the “sensitization on attenuation of PBP2a expression” value in series [15] is “sensitized the strain”. For the same compound, the “sensitization on attenuation of PBP1 expression” value in [18] is given as “sensitized the strain”.

With `N#Cc1ccc(/C=C/c2nc3ccccc3c(=O)n2-c2cccc(C(=O)O)c2)cc1` [compound 1], the MIC in series [30] stood at 16 µg/mL (≈ 40.7 µM); in [6] (S. aureus ATCC 29213, quality control MSSA strain), 2 µg/mL (≈ 5.08 µM). Besides, the “activity against Gram-negative bacteria” value in series [31] was “did not have activity”.

Take `Cc1onc(-c2ccccc2)c1C(=O)N[C@@H]1C(=O)N2[C@@H]1SC(C)(C)[C@@H]2C(=O)O` [oxacillin]: the MIC in series [1] is 512 µg/mL (≈ 1280 µM); in series [2], 512 µg/mL (≈ 1280 µM); in [3] it was 0.5 µg/mL (≈ 1.25 µM); in [4], 512 µg/mL (≈ 1280 µM); in series [5] it was 32 µg/mL (≈ 79.7 µM); in series [6] (setting [32]), 0.25 µg/mL (≈ 0.623 µM). Further, the MIC was 256 µg/mL (≈ 638 µM) in series [7], 32 µg/mL (≈ 79.7 µM) in [8], 512 µg/mL (≈ 1280 µM) in series [9] and 128 µg/mL (≈ 319 µM) in series [10].

The record behind these values is paper PMC4607046 (Journal of the American Chemical Society, 2015).
